NSD2 HMT inh – NSD2 histone methyltransferase inhibitors, primary screen, biochemical, AlphaScreen, single concentration, set 2; inhibition, % at 12.5 µM; actives 0.54% (n = 310,000); Histone-lysine N-methyltransferase NSD2 (Homo sapiens), O96028; NSD2 peptide methylation, 120 min; in the data active = inhibition above about 50%
MBD2 DNA inh – inhibitors of MBD2 binding to methylated DNA, primary screen, biochemical, TR-FRET, DNA-binding domain, human. Methyl-CpG-binding domain protein 2 (Homo sapiens), Q9UBB5. MBD2 binding to methylated oligonucleotide. inhibition, % at 4.4 µM. actives 0.31% (n = 370,000); in the data active = inhibition above about 13%
UHRF1 binding – UHRF1 methylated DNA binding inhibitors, primary screen, counter-screen for MBD2 inhibitor project, biochemical, TR-FRET, human UHRF1, single concentration. inhibition, % at 4.4 µM. UHRF1 binding to methylated oligo. actives 0.75% (n = 370,000). AID 687016, 2013. E3 ubiquitin-protein ligase UHRF1 (Homo sapiens), Q96T88; in the data active = inhibition above about 21%;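 also: UHRF1 SRA domain binding a hemimethylated CpG hairpin DNA probe; 0% = median of test compound wells and 100% = reference inhibitor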
Casp6 inh – human caspase-6 inhibitors, primary screen, biochemical, VEID-R110 fluorescence, single point, set 2 | purified caspase-6, Z-VEID-R110 cleavage fluorescence | P55212 | actives 0.53% (n = 350,000) | AID 686996, 2013 | inhibition, % at 12.5 µM;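 active = mean inhibition across replicates at least about 35%, with every replicate also reaching that limit, limit read from the data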;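 also: 0% = median of neutral control wells and 100% = no fluorescence left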
Target sequence (P55212 24-179 limits assumed): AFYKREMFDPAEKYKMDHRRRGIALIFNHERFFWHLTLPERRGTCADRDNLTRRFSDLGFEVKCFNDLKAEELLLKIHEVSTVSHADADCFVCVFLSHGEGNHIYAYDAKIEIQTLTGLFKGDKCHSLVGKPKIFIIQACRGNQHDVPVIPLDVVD
Target sequence (P55212 194-293 limits assumed): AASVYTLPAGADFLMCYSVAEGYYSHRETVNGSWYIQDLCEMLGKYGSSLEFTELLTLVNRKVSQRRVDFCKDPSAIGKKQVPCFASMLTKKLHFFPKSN
LEDGF integ inh – blockers of LEDGF/p75-dependent integrase strand transfer – biochemical, TR-FRET, high throughput, primary screen. HIV-1 integrase (with human LEDGF/p75). TR-FRET IN-LEDGF/p75 DNA integration, Eu/Cy5. inhibition, % at 3.7 µM. actives 0.64% (n = 370,000). AID 743269, 2014;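 active = inhibition above the screen-wide mean plus 3 SD, cut at about 13% in these data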;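 also: signal is the Cy5 over europium emission ratio at 671 and 618 nm; 0% = plate median of compound wells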
TDP2 inh – human TDP2 enzyme inhibitors, primary screen, biochemical, epi absorbance, recombinant enzyme; T5PNP hydrolysis, p-nitrophenol absorbance 415 nm; actives 0.34% (n = 370,000); AID 720702, 2013; inhibition, % at 12.8 µM;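 active = inhibition above the mean of all tested compounds plus 3 SD, set per campaign, cut at about 25% in these data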;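 also: 0% = DMSO with enzyme and 100% = buffer with substrate but no TDP2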
Target sequence (O95551 whole entry, looked up): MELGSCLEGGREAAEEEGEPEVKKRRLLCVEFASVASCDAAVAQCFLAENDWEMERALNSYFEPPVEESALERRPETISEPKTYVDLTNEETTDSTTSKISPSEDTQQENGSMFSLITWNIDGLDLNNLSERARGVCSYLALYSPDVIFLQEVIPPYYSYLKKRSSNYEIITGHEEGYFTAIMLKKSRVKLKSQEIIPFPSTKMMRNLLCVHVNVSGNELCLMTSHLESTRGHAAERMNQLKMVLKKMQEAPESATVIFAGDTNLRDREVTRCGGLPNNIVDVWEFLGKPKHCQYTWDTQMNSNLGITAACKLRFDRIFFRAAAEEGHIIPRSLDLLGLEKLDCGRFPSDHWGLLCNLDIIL
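Assay system: recombinant human TDP2 / Reagent: T5PNP substrate at 5 mM, a TopII-DNA adduct mimic / Measured by: epi absorbance from released p-nitrophenol / Evaluation: % inhibition relative to enzyme-containing and enzyme-free wells / Control set: enzyme-free and DMSO wells / Replicates: each compound tested once, singlicate / Schedule: enzyme reaction with compound for 2 h at 37 °C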
Starred values were filed as active, the others as inactive; / = no result given. A selection: hits, their analogues and other compounds. The true share with any hit is near 1.9%.

SMILES	NSD2 HMT inh	MBD2 DNA inh	UHRF1 binding	Casp6 inh	LEDGF integ inh	TDP2 inh
O=C(Cc1ccncc1)Nc1ccc2c(c1)[C@@H]1C[C@H](CC(=O)NC3CCCCC3)O[C@@H](CO)[C@@H]1O2	/	/	/	1	/	/
COc1ccc(NC(=O)Nc2ccc3c(c2)C(=O)N([C@@H](C)CO)C[C@H](C)[C@@H](CN(C)Cc2ccc4c(c2)OCO4)OCCCC[C@H](C)O3)cc1	/	/	/	2	/	/
Cn1c(-c2ccc3c(c2)OCO3)cnc1NCc1ccccc1Cl	5	-7	48*	0	-2	-1
O=C(Nc1ccccc1)/C(=C/c1ccc2c(c1)OCO2)NC(=O)c1ccco1	-2	8	21*	/	-1	-1
N#CCC(=O)N/N=C/c1cc(-c2ccccc2)n(-c2ccc(Cl)cc2)c1-c1ccccc1	4	7	38*	0	-3	9
Cc1nnc(NC(=O)CC(C)c2ccccc2)s1 (stereo not drawn)	3	2	1	0	-2	-3
O=C(Nc1ccc(N2CCOCC2)cc1)c1ccc2nc(-c3ccco3)c(-c3ccco3)nc2c1	1	2	-3	/	-2	-4
O=C(O)c1cccc(-n2cccc2/C=C2/NC(=O)N(c3cccc(Cl)c3)C2=O)c1	18	8	27*	72*	8	1
Cc1noc(C)c1NC(=O)N(C)C[C@@H]1Oc2c(NC(=O)c3ccncc3)cccc2C(=O)N([C@@H](C)CO)C[C@@H]1C	/	/	/	2	/	/
CC(C)(C)[S@@](=O)N1Cc2cc(C(=O)N[C@@H]3CCN(Cc4ccccc4)C3)nc(-c3cccc(-c4ccncc4)c3)c2[C@H]1CCO	/	/	/	-3	/	/
O=C1C=C(Nc2ccc(F)cc2)c2ccccc2C1=O	6	-18	-6	40*	8	19
COCC#Cc1ccc([C@@H]2[C@H](CO)N3C(=O)CN(C(=O)C4CCCC4)C[C@@H]23)cc1	/	/	/	1	/	/
COc1ccc(NC(=O)N(C)C[C@H]2Oc3ccc(NS(=O)(=O)c4ccccc4)cc3CC(=O)N([C@H](C)CO)C[C@@H]2C)cc1	/	/	/	0	/	/
COc1ccc2c(CN3CCOCC3)cc(=O)oc2c1	/	-1	-2	-1	-1	-6
C/C(=N\NC(=O)C1CCCN(S(=O)(=O)c2ccccc2)C1)c1ccncc1 (stereo not drawn)	0	3	-3	/	0	-12
C[C@H]1CN([C@@H](C)CO)C(=O)c2cc(/C=C/c3ccccc3)cnc2O[C@H]1CN(C)Cc1ccncc1	/	/	/	3	/	/
CC(C)N(Cc1ccccc1)C(=O)COC(=O)/C=C/c1cnc2ccccc2n1	1	-2	-2	0	3	-4
CC1(C)CC(=O)C=C(NC2CCCCC2)C1	/	0	2	1	3	-1
COc1cc2c[n+](C)c3c4ccccc4ccc3c2cc1OC	15	66*	-5	-20	4	-1
COCCN(C(=O)CSc1ncn[nH]1)c1c(N)n(Cc2ccccc2)c(=O)[nH]c1=O	-2	4	27*	1	5	-12
Cc1cc(C(=O)OCC(=O)NC2CC2)ccc1[N+](=O)[O-]	-5	4	80*	1	-2	7
COc1cccc(N2CC(=O)Nc3c(oc4nc(-c5ccccc5)cc(C)c34)C2=O)c1	-1	-2	45*	-1	-5	-20
Cc1ccc(C(=O)N/C(=C/c2ccc(F)cc2)C(=O)NCc2ccncc2)cc1	0	3	23*	-3	2	-8
COc1ccc(CNC(=O)CSc2nnc3c(n2)[nH]c2ccc(OC)cc23)cc1	-1	-5	-1	-2	5	13
COc1ccc(/C=C2\N=C(c3ccc(C)cc3)OC2=O)cc1	0	-2	0	0	-4	-1
SMILES	NSD2 HMT inh	MBD2 DNA inh	UHRF1 binding	Casp6 inh	LEDGF integ inh	TDP2 inh
CC(C)NS(=O)(=O)c1ccc(OCC(=O)N2CCCC2)cc1	21	4	4	/	-5	2
Cc1ccn2c(=S)[nH]nc2c1	-4	3	0	37*	-6	-1
COC(=O)[C@]12CCCCC=C1N(Cc1ccccc1)C(=O)[C@H](CC(=O)NCc1cccc3ccccc13)C2	/	-1	2	0	0	2
O=C1/C(=C\c2cccc(O)c2O)SC(=S)N1Cc1ccccc1	52*	-3	1	28	-1	-19
Cc1cc(C)cc(-n2c3ccc(NC(=O)Cc4cccc5ccccc45)cc3c(=O)n2C)c1	0	2	-1	1	-5	2
COc1cccc(CN(C)C(=O)c2ccc(OCC(=O)Nc3cccc(C(F)(F)F)c3)c(OC)c2)c1	-4	0	-1	-4	-1	-5
C=CCn1c(SCc2ccccc2)nc2scc(-c3ccc(C)o3)c2c1=O	1	7	-1	/	-5	-6
Cc1ccc(NC(=O)CSc2nnc(Cc3csc(C)n3)o2)c(C)c1	-1	3	3	62*	-2	-4
CC1=C(C#N)C(=O)NC(=O)/C1=C/c1ccc(-c2ccc(S(N)(=O)=O)cc2)o1	/	21*	1	25	1	-2
COc1ccc(CCNC(=O)c2cc3c(=O)n4ccccc4nc3n(CCCN3CCOCC3)c2=N)cc1	-7	-4	24*	/	0	-20
C[C@@H]1CCCCO[C@H](CN(C)CC2CC2)[C@H](C)CN([C@H](C)CO)C(=O)c2cc(NC(=O)NC3CCCCC3)ccc2O1	/	/	/	-2	/	/
O=C(CCN1CCCCC1)N[C@@H]1CC[C@H](CC(=O)N2CCC(Cc3ccccc3)CC2)O[C@H]1CO	/	/	/	-1	/	/
CCCCn1c(N)c(N(CCOC)C(=O)c2cc(-c3ccco3)nc3ccccc23)c(=O)[nH]c1=O	-1	1	11	61*	8	4
CCCn1nc(C(=O)Nc2nc3ccccc3[nH]2)c2ccccc2c1=O	0	2	-7	-1	2	-2
CC(C)CN1C(=O)NC2(CCCc3ccccc32)C1=O (stereo not drawn)	24	1	3	40*	1	7
CCOC(=O)COc1coc(CN2CCN(c3cccc(Cl)c3)CC2)cc1=O	-4	-2	1	0	1	7
